Reference: ChEMBL document CHEMBL3352666, “Human Toll-like receptor 8-selective agonistic activities in 1-alkyl-1H-benzimidazol-2-amines” (J Med Chem, 2014)
Active and inactive are the calls of the source. No cut-off for these calls is given here.

Experiments:
Assay type in all cases: cell-based
[1] = target: T1, Toll-like receptor 8 (Homo sapiens, UniProt Q9NR97); assay: Agonist activity at human TLR8 stably expressed in HEK293 cells co-expressing secreted alkaline phosphatase assessed as NF-kappaB induction by liquid handler-assisted reporter gene assay
T1 sequence (Q9NR97 whole entry): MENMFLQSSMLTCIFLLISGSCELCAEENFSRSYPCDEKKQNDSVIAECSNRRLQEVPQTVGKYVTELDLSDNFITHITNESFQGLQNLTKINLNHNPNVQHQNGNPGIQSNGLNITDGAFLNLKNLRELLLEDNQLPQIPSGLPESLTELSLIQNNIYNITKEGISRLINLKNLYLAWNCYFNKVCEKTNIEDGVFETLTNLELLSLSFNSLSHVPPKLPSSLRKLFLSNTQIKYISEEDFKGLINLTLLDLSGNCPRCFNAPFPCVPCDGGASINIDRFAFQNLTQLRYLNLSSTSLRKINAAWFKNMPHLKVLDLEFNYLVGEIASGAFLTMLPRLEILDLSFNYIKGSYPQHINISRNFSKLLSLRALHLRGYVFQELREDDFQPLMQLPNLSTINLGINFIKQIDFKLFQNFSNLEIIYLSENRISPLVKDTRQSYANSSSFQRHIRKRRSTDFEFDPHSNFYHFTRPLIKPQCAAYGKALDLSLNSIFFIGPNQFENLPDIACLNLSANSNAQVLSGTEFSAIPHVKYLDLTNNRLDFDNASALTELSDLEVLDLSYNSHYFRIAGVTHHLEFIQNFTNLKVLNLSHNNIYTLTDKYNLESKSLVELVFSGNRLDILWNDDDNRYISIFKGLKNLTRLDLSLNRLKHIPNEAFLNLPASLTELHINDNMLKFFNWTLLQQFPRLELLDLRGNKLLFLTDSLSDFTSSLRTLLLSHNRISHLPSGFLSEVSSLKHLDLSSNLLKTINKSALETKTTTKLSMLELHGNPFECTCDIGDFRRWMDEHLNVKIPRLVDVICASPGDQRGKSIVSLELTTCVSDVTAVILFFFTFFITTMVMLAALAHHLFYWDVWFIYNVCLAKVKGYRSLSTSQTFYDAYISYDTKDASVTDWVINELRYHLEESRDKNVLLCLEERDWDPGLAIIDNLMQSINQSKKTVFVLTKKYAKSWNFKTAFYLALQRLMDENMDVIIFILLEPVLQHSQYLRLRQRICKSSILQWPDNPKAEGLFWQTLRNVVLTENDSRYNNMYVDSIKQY
In short: (§1)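 HEK293 reporter cells stably co-transfected with the respective human TLR or NOD receptor plus NF-κB/AP-1-driven secreted alkaline phosphatase, kept in selection medium. About 10^5 cells/ml were incubated with graded concentrations of test compound in 384-well format. Supernatant sAP was read colorimetrically at 620 nm with an alkaline phosphatase-specific chromogen in detection medium.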

[2] = target: Toll-like receptor 2 (Homo sapiens) (UniProt O60603); assay: Agonist activity at human TLR2 stably expressed in HEK293 cells co-expressing secreted alkaline phosphatase assessed as NF-kappaB induction by liquid handler-assisted reporter gene assay; in short: as §1
[3] = target: Toll-like receptor 3 (Homo sapiens) (UniProt O15455); assay: Agonist activity at human TLR3 stably expressed in HEK293 cells co-expressing secreted alkaline phosphatase assessed as NF-kappaB induction by liquid handler-assisted reporter gene assay; in short: as §1
[4] = target: Toll-like receptor 4 (Homo sapiens) (UniProt O00206); assay: Agonist activity at human TLR4 stably expressed in HEK293 cells co-expressing secreted alkaline phosphatase assessed as NF-kappaB induction by liquid handler-assisted reporter gene assay; in short: as §1
[5] = target: Toll-like receptor 5 (Homo sapiens) (UniProt O60602); assay: Agonist activity at human TLR5 stably expressed in HEK293 cells co-expressing secreted alkaline phosphatase assessed as NF-kappaB induction by liquid handler-assisted reporter gene assay; in short: as §1
[6] = target: T2, Toll-like receptor 9 (Homo sapiens) (UniProt Q9NR96); assay: Agonist activity at human TLR9 stably expressed in HEK293 cells co-expressing secreted alkaline phosphatase assessed as NF-kappaB induction by liquid handler-assisted reporter gene assay; in short: as §1
T2 sequence (whole entry): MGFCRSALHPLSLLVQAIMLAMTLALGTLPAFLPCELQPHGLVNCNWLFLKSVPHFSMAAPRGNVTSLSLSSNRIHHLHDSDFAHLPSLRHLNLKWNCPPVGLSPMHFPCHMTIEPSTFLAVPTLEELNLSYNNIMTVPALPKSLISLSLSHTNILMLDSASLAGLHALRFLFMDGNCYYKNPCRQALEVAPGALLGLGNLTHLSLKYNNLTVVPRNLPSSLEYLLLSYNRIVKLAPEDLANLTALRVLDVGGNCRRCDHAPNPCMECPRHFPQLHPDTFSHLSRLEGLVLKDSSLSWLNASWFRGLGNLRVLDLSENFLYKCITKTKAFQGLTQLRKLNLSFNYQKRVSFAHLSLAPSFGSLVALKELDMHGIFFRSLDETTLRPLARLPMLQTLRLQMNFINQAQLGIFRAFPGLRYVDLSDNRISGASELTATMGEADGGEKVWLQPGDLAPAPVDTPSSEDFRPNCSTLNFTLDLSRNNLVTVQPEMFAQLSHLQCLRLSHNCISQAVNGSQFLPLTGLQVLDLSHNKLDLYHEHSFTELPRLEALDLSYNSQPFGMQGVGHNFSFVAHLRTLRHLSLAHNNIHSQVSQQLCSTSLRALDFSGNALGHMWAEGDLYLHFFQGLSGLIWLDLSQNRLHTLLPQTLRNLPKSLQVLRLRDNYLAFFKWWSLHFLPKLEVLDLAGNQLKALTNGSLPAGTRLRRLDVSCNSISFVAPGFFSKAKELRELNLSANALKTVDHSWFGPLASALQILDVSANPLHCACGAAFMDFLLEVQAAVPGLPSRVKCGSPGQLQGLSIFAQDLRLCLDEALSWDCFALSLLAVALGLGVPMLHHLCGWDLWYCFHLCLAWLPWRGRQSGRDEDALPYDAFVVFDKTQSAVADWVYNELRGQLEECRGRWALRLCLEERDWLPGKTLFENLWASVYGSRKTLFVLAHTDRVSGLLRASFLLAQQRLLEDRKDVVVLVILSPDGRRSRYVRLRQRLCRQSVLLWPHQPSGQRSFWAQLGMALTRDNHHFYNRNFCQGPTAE

[7] = target: Nucleotide-binding oligomerization domain-containing protein 2 (Homo sapiens, UniProt Q9HC29); assay: Agonist activity at human NOD2 stably expressed in HEK293 cells co-expressing secreted alkaline phosphatase assessed as NF-kappaB induction by liquid handler-assisted reporter gene assay; in short: as §1
Sequence of Nucleotide-binding oligomerization domain-containing protein 2 (Q9HC29 whole entry, the tested form may be a part): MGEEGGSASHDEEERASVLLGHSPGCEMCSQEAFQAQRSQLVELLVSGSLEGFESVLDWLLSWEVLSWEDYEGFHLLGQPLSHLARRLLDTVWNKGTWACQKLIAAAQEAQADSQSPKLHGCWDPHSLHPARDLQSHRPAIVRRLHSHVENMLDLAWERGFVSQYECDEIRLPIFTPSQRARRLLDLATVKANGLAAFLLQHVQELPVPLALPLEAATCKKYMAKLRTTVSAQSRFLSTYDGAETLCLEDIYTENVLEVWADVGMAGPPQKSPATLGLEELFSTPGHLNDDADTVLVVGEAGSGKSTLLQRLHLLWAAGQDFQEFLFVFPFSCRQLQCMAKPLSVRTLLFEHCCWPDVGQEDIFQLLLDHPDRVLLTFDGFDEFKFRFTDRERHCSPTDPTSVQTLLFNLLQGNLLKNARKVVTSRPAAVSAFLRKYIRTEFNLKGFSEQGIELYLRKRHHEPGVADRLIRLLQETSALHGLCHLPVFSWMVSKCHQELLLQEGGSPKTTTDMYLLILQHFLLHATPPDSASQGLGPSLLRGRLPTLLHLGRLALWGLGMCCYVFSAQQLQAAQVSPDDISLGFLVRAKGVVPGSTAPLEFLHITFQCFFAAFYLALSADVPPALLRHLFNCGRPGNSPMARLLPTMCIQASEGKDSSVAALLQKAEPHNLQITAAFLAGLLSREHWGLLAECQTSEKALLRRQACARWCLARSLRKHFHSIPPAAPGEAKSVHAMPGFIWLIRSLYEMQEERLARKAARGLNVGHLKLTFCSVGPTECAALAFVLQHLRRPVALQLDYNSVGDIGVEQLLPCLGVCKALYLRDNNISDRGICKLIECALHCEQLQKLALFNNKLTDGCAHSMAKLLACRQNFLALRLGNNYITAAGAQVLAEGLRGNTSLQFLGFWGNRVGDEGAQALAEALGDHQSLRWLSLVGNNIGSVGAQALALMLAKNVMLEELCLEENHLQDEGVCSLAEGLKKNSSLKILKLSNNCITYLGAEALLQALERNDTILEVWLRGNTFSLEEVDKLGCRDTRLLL

Sequence of Toll-like receptor 2 (Homo sapiens) (O60603 whole entry): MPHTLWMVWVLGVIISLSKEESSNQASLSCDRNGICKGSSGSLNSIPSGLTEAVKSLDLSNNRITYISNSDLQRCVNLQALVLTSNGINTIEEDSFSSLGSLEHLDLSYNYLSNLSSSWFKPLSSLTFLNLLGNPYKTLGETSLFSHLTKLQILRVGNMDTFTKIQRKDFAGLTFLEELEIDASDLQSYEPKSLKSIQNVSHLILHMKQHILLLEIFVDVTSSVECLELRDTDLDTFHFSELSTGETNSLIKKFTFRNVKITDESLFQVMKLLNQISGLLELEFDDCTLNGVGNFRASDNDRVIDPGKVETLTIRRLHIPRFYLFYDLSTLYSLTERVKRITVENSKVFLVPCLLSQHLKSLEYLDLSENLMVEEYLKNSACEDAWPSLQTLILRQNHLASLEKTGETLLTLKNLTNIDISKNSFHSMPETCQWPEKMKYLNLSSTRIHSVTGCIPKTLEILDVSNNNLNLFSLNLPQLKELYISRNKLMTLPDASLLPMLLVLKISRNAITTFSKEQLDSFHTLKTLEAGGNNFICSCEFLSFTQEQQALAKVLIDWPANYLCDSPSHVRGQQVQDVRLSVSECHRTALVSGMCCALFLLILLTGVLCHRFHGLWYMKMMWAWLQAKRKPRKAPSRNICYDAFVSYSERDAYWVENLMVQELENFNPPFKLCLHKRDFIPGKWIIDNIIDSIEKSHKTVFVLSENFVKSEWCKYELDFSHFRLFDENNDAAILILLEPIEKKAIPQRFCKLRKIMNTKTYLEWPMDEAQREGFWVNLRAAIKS
Sequence of Toll-like receptor 5 (Homo sapiens) (O60602 whole entry): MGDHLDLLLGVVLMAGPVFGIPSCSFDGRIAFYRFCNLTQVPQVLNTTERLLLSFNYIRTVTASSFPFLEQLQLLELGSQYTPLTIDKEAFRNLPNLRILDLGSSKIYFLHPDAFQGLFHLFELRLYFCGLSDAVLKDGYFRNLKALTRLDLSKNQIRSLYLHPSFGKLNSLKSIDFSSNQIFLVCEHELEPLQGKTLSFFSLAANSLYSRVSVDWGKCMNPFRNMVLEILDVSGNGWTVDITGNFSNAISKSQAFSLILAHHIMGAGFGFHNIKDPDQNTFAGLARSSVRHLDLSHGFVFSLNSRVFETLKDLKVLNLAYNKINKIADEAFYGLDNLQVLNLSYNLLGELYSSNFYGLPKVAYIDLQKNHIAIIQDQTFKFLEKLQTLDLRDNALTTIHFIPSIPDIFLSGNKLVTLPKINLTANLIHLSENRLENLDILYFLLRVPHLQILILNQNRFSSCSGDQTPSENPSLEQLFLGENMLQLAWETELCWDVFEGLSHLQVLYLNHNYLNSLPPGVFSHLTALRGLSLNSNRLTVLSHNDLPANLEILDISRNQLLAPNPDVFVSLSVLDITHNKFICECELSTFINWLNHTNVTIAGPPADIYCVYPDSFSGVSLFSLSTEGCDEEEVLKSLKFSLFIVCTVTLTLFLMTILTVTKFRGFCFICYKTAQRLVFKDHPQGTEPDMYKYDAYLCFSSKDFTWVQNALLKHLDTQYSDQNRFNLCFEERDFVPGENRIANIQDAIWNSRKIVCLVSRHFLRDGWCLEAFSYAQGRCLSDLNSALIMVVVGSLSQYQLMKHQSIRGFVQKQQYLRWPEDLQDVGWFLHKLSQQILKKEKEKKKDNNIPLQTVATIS
Sequence of Toll-like receptor 4 (Homo sapiens) (O00206 whole entry): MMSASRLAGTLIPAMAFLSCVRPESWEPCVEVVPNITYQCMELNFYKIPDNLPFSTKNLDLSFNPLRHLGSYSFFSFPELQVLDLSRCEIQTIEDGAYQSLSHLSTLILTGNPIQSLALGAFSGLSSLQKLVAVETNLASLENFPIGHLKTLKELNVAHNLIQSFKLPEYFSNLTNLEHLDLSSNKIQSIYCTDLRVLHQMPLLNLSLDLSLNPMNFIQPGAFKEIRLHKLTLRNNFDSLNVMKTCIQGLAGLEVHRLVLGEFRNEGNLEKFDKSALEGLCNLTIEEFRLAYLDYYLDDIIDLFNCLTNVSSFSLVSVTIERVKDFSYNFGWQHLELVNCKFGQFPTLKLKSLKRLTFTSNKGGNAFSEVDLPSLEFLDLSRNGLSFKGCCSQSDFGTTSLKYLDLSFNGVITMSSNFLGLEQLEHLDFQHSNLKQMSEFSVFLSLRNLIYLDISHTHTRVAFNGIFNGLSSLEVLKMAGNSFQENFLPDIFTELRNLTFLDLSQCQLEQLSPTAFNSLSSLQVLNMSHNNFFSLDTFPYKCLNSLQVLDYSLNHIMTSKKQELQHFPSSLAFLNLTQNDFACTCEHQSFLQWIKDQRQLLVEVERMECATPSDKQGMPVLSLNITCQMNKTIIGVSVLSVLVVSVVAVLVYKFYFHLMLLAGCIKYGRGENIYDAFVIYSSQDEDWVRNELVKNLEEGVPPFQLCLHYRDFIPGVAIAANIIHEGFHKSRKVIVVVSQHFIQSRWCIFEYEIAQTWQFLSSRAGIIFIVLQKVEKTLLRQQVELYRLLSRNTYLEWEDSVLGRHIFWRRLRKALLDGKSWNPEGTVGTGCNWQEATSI
Sequence of Toll-like receptor 3 (Homo sapiens) (O15455 whole entry): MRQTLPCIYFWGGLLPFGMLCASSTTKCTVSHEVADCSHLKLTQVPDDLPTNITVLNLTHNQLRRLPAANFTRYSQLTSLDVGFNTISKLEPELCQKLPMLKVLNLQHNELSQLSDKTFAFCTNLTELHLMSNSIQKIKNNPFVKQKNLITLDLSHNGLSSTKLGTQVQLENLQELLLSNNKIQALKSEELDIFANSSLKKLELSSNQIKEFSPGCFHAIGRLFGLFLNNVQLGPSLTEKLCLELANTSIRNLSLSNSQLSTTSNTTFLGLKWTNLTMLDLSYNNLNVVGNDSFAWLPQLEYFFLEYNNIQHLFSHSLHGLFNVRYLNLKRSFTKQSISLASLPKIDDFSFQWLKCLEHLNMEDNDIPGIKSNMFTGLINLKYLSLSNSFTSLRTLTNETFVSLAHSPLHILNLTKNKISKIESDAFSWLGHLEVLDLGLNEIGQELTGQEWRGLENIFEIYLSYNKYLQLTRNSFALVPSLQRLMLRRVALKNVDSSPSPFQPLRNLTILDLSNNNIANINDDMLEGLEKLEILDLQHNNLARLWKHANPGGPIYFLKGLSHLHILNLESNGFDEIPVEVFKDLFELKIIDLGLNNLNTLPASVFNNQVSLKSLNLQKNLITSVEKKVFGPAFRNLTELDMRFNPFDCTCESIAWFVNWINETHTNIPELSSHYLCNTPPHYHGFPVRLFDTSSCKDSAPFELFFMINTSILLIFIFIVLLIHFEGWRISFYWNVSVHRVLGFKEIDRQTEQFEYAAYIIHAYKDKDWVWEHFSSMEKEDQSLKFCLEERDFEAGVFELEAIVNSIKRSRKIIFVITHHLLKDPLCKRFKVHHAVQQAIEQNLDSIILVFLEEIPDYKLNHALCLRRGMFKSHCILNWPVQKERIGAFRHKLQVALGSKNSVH

Row | EC50 [1] | Activity [2] | Activity [3] | Activity [4] | Activity [5] | Activity [6] | Activity [7] | Compound
1 | Not Active | inactive | inactive | inactive | inactive | inactive | inactive | CCCCCn1c(N)nc2ncccc21
2 | Not Active | inactive | inactive | inactive | inactive | inactive | inactive | CCCCCn1c(N)nc2c(-c3ccccc3)cccc21
3 | Not Active | inactive | inactive | inactive | inactive | inactive | inactive | CCCCCn1c(N)nc2cnccc21
4 | Not Active | inactive | inactive | inactive | inactive | inactive | inactive | CCCCCn1c(N)nc2c(Cl)cccc21
5 | ND(Unstable) | inactive | inactive | inactive | inactive | inactive | inactive | CCCCC1C(N)=Nc2ccccc21.Cl (stereo unspecified)
6 | Not Active | inactive | inactive | inactive | inactive | inactive | inactive | CCCCCn1c(N)nc2ccc3ccccc3c21
7 | Not Active | inactive | inactive | inactive | inactive | inactive | inactive | CCCCCn1c(N)nc2c([N+](=O)[O-])cccc21

The remaining lines, values behind:

Row | Compound | EC50 [1] | Activity [2] | Activity [3] | Activity [4] | Activity [5] | Activity [6] | Activity [7]
8 | CCCCCn1c(N)nc2cc3ccccc3cc21 | Not Active | inactive | inactive | inactive | inactive | inactive | inactive
9 | CCCCCn1c(N)nc2c(F)cccc21 | Not Active | inactive | inactive | inactive | inactive | inactive | inactive
10 | CCCCCn1c(N)nc2c(C(F)(F)F)cccc21 | Not Active | inactive | inactive | inactive | inactive | inactive | inactive
11 | CCCCC1(O)C(N)=Nc2ccccc21 (stereo unspecified) | Not Active | inactive | inactive | inactive | inactive | inactive | inactive
12 | NCc1cccc(Cn2c(N)nc3ccccc32)c1 | Not Active | inactive | inactive | inactive | inactive | inactive | inactive
13 | CCCCCn1c(N)nc2c(OCc3ccccc3)cccc21 | Not Active | inactive | inactive | inactive | inactive | inactive | inactive
14 | CCCCCn1c(N)nc2c(Cc3ccccc3)cccc21 | Not Active | inactive | inactive | inactive | inactive | inactive | inactive
15 | CCCCCn1c(NC(C)=O)nc2ccccc21 | Not Active | inactive | inactive | inactive | inactive | inactive | inactive
16 | CCCCCn1c(N)nc2c(Br)cccc21 | Not Active | inactive | inactive | inactive | inactive | inactive | inactive
17 | CCCCCn1c(N)nc2ccncc21 | Not Active | inactive | inactive | inactive | inactive | inactive | inactive
18 | CCCCCn1c(N)nc2c(C)cccc21 | – | inactive | inactive | inactive | inactive | inactive | inactive
19 | CCCCOC(=O)n1c(N)nc2ccccc21 | Not Active | inactive | inactive | inactive | inactive | inactive | inactive
20 | CCCCCn1c(N)nc2cccnc21 | Not Active | inactive | inactive | inactive | inactive | inactive | inactive
21 | Nc1nc2ccccc2n1Cc1ccccc1 | Not Active | inactive | inactive | inactive | inactive | inactive | inactive
